Measurements as given in ChEMBL document CHEMBL1687813 (Antimicrob Agents Chemother, 2010).
≈ marks a conversion by molar mass, not a printed value. Calls of active or inactive are those of the source. The rule behind the calls is not given here.

How the values were obtained:
[1] = molecular target: T1, PYRAZINAMIDASE/NICOTINAMIDAS PNCA (PZase) (Mycobacterium tuberculosis) (UniProt Q50575); experiment: Activity of PncA in Mycobacterium tuberculosis H37Ra assessed as compound turnover per ml of microbial cells after 30 mins by […] analysis
T1 sequence (whole entry): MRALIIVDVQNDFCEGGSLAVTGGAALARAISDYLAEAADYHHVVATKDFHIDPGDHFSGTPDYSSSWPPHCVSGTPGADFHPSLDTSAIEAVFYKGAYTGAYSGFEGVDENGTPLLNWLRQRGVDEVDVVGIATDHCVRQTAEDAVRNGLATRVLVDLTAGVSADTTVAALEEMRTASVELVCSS
Method in brief: (§1)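 Whole-cell colorimetric amidase assay: log-phase cells were pelleted and resuspended in sterile water with 0.05% tyloxapol. Substrate (PZA or 5-Cl PZA) was added to 2 mM at 37°C with shaking and sampled at intervals. Clarified aliquots received ferrous ammonium sulfate (20 mM final), stood 30 min at 4°C, were re-spun, and were read at OD468. Extinction coefficients were 0.68 (PA) and 0.47 (5-Cl PA) per mM. Activity is nmol/min per ml of cells (OD600).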

[2] = molecular target: T2, Nicotinamidase/pyrazinamidase (Mycolicibacterium smegmatis) (UniProt Q9ZHK8); experiment: Activity of PzaA in Mycobacterium smegmatis mc2155 assessed as compound turnover per ml of microbial cells after 30 mins by […] analysis
T2 sequence (whole entry): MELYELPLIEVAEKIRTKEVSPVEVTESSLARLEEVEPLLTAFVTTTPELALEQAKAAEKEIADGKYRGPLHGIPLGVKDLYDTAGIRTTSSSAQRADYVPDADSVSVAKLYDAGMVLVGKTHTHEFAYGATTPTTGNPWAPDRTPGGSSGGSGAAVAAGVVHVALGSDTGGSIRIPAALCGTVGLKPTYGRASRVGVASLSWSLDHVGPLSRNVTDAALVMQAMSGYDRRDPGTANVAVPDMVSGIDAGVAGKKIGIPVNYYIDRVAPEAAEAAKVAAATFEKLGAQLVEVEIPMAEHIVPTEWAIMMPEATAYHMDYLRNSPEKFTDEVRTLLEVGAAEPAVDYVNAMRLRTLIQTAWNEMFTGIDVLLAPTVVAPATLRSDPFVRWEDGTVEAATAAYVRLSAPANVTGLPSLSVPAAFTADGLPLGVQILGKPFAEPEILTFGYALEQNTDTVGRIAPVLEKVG

[3] = molecular target: T2, Nicotinamidase/pyrazinamidase (Mycolicibacterium smegmatis); experiment: Activity of PzaA in Mycobacterium smegmatis mc22612 assessed as compound turnover per ml of microbial cells after 30 mins by […] analysis
[4] = molecular target: T2, Nicotinamidase/pyrazinamidase (Mycolicibacterium smegmatis); experiment: Activity of PzaA in Mycobacterium smegmatis mc27031 assessed as compound turnover per ml of microbial cells after 30 mins by […] analysis; method in brief: as §1
[5] = molecular target: T2, Nicotinamidase/pyrazinamidase (Mycolicibacterium smegmatis); experiment: Activity of PzaA in Mycobacterium smegmatis mc27032 assessed as compound turnover per ml of microbial cells after 30 mins by […] analysis; method in brief: as §1
[6] = molecular target: T2, Nicotinamidase/pyrazinamidase (Mycolicibacterium smegmatis); experiment: Activity of PzaA in Mycobacterium smegmatis mc27034 assessed as compound turnover per ml of microbial cells after 30 mins by […] analysis; method in brief: as §1
[7] = molecular target: T2, Nicotinamidase/pyrazinamidase (Mycolicibacterium smegmatis); experiment: Activity of PzaA in Mycobacterium smegmatis mc27035 assessed as compound turnover per ml of microbial cells after 30 mins by […] analysis; method in brief: as §1
[8] = molecular target: T2, Nicotinamidase/pyrazinamidase (Mycolicibacterium smegmatis); experiment: Activity of PzaA in Mycobacterium smegmatis mc27036 assessed as compound turnover per ml of microbial cells after 30 mins by […] analysis; method in brief: as §1
[9] = molecular target: T2, Nicotinamidase/pyrazinamidase (Mycolicibacterium smegmatis); experiment: Activity of PzaA in Mycobacterium smegmatis mc27037 assessed as compound turnover per ml of microbial cells after 30 mins by […] analysis; method in brief: as §1
[10] = molecular target: T2, Nicotinamidase/pyrazinamidase (Mycolicibacterium smegmatis); experiment: Activity of PzaA in Mycobacterium smegmatis mc27038 assessed as compound turnover per ml of microbial cells after 30 mins by […] analysis; method in brief: as §1
[11] = tested on: Mycolicibacterium smegmatis; experiment: Antimicrobial activity against Mycobacterium smegmatis mc2155 after 48 hrs by broth microdilution method; assay type: functional; details: mc2155, 48 h
[12] = tested on: Mycolicibacterium smegmatis; experiment: Antimicrobial activity against 5-Cl PZA-resistant Mycobacterium smegmatis mc22612after 48 hrs by broth microdilution method; assay type: functional; details: mc22612, 48 h
[13] = tested on: Mycolicibacterium smegmatis; experiment: Antimicrobial activity against Mycobacterium smegmatis mc27031 harboring MSMEG_1088::magellan4 after 48 hrs by broth microdilution method; assay type: functional; details: mc27031, 48 h
Method in brief: (§2)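 Broth MIC: exponentially growing cells were diluted to 10^6 CFU/ml in supplemented 7H9 across a range of PZA or 5-Cl PZA concentrations. Medium was adjusted to pH 5.2 where indicated. Cultures were incubated 2 days at 37°C. The MIC is the lowest concentration preventing visible growth. Plasmid-borne amidases were induced with 50 ng/ml anhydrotetracycline.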

[14] = tested on: Mycolicibacterium smegmatis; experiment: Antimicrobial activity against Mycobacterium smegmatis mc27032 harboring deltaMSMEG_1088 from Mycobacterium smegmatis mc2155 after 48 hrs by broth microdilution method; assay type: functional; details: mc27032, 48 h; method in brief: as §2
[15] = tested on: Mycolicibacterium smegmatis; experiment: Antimicrobial activity against Mycobacterium smegmatis mc27034 harboring deltaMSMEG_1090 from Mycobacterium smegmatis mc27031 after 48 hrs by broth microdilution method; assay type: functional; details: mc27034, 48 h; method in brief: as §2
[16] = tested on: Mycolicibacterium smegmatis; experiment: Antimicrobial activity against Mycobacterium smegmatis mc27035 harboring deltaMSMEG_1090 from Mycobacterium smegmatis mc2155 after 48 hrs by broth microdilution method; assay type: functional; details: mc27035, 48 h; method in brief: as §2
[17] = tested on: Mycolicibacterium smegmatis; experiment: Antimicrobial activity against Mycobacterium smegmatis mc27036 harboring deltaMSMEG_1090 from Mycobacterium smegmatis mc22612 after 48 hrs by broth microdilution method; assay type: functional; details: mc27036, 48 h; method in brief: as §2
[18] = tested on: Mycolicibacterium smegmatis; experiment: Antimicrobial activity against 5-Cl-PZA-resistant Mycobacterium smegmatis mc27037 after 48 hrs by broth microdilution method; assay type: functional; details: mc27037, 48 h; method in brief: as §2
[19] = tested on: Mycolicibacterium smegmatis; experiment: Antimicrobial activity against Mycobacterium smegmatis mc27038 harboring attBL5::Ptc::pzaAMsmeg from Mycobacterium smegmatis mc2155 after 48 hrs by broth microdilution method; assay type: functional; details: mc27038, 48 h; method in brief: as §2
[20] = tested on: Mycobacterium tuberculosis; experiment: Antimicrobial activity against Mycobacterium tuberculosis H37Ra after 11 days by broth microdilution method at pH 6; assay type: functional; details: 264 h
Method in brief: (§3)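 Tubercle bacilli were diluted to 10^6 CFU/ml in supplemented 7H9 containing graded PZA or 5-Cl PZA, at pH 6.0 or neutral pH 6.8. Cultures were incubated 11 days at 37°C. The MIC is the lowest concentration blocking visible growth. Integrated amidase constructs were induced with 50 ng/ml anhydrotetracycline.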

[21] = tested on: Mycobacterium tuberculosis; experiment: Antimicrobial activity against Mycobacterium tuberculosis H37Ra after 11 days by broth microdilution method at pH 6.8; assay type: functional; details: 264 h; method in brief: as §3
[22] = tested on: Mycolicibacterium smegmatis; experiment: Inhibition of Fatty acid synthase type 1 in Mycobacterium smegmatis mc27031 at 1500 ug/ml after 2 hrs by HPLC
[23] = tested on: Mycolicibacterium smegmatis; experiment: Inhibition of Fatty acid synthase type 1 in Mycobacterium smegmatis mc2155 at 250 ug/ml after 2 hrs by HPLC
[24] = tested on: Mycolicibacterium smegmatis; experiment: Inhibition of Fatty acid synthase type 1 in Mycobacterium smegmatis mc2155 at 2.5 mg/ml after 2 hrs by HPLC
Method in brief: (§4)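 FAS I activity: mid-log cells (OD600 0.5) were resuspended to OD600 0.2 in 7H9 with 0.2% dextrose and 0.05% tyloxapol, pH 5.1, plus 2.5 mg/ml PZA, for 2 h at 37°C. They were pulsed with [1-14C]acetate (1 μCi/ml) for a further 2 h. Lipids were extracted, saponified, and derivatized to p-bromophenacyl esters. 14C-palmitate was quantified by reverse-phase HPLC.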

[25] = tested on: Mycolicibacterium smegmatis; experiment: Inhibition of Fatty acid synthase type 1 in Mycobacterium smegmatis mc27031 at 2.5 mg/ml after 2 hrs by HPLC; method in brief: as §4

SMILES	Activity [1] [nmol/min]	Activity [2] [nmol/min]	Activity [3] [nmol/min]	Activity [4] [nmol/min]	Activity [5] [nmol/min]	Activity [6] [nmol/min]	Activity [7] [nmol/min]	Activity [8] [nmol/min]	Activity [9] [nmol/min]	Activity [10] [nmol/min]	MIC [11] [µg/mL]	MIC [12] [µg/mL]	MIC [13] [µg/mL]	MIC [14] [µg/mL]	MIC [15] [µg/mL]	MIC [16] [µg/mL]	MIC [17] [µg/mL]	MIC [18] [µg/mL]	MIC [19] [µg/mL]	MIC [20] [µg/mL]	further results
NC(=O)c1cnc(Cl)cn1	0.15	0.85	32	100	65	1.2	0.95	1.2	100	34	25 (≈ 159 µM)	125 (≈ 793 µM)	125 (≈ 793 µM)	125 (≈ 793 µM)	25 (≈ 159 µM)	25 (≈ 159 µM)	25 (≈ 159 µM)	125 (≈ 793 µM)	125 (≈ 793 µM)	25 (≈ 159 µM)	MIC [21]: 200 µg/mL (≈ 1270 µM); Activity [22]: Active; Activity [23]: Active
NC(=O)c1cnccn1 [PYRAZINAMIDE]	0.23	0.85	32	100	65	1.2	0.95	1.2	100	34	> 4000	> 4000	150 (≈ 1220 µM)	150 (≈ 1220 µM)	> 4000	> 4000	> 4000	150 (≈ 1220 µM)	> 4000	> 1000	inhibition [24]: Active; MIC [21]: 62.5 µg/mL (≈ 508 µM); inhibition [25]: inactive
